High-throughput results from PubChem BioAssay.
Compounds with a hit are over-represented: about 2% of the library has one in this group of screens.
M5 antag: blocks acetylcholine activation of human M5 receptor. P08912. CHO-hM5 cells, Fluo-8 calcium fluorescence, ACh EC80. inhibition, % at 3 µM. 0.59% of 360,000 active;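 active = inhibition above a per-plate cutoff, the mean of that plate's test compounds plus 3 SD, cut at about 27% in these data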;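 note: 0% = acetylcholine EC80 with DMSO and 100% = DMSO without agonist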
Target sequence (P08912 whole entry, looked up): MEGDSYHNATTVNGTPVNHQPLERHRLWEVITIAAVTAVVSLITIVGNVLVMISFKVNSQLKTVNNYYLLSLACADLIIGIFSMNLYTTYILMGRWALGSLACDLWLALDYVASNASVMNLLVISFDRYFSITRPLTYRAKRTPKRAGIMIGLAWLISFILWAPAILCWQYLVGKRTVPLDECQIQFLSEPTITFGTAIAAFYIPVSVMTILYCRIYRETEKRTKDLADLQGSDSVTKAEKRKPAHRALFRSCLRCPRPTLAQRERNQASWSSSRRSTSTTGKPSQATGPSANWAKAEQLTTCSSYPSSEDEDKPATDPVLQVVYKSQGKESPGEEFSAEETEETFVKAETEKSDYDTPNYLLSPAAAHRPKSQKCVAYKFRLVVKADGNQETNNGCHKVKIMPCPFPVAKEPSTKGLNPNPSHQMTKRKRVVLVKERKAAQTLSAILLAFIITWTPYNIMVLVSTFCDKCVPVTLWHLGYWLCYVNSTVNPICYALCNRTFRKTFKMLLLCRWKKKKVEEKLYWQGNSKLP
CHRM1 agonist: agonists of human M1 muscarinic receptor | P11229 | CHO-K1 hM1, Fluo-8 calcium fluorescence, agonist mode; 0% DMSO, 100% acetylcholine EC100 | activation, % at 3 µM | 0.33% of 360,000 active;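 active = activation above the run's mean compound activation plus 3 SD, cut at about 16% in these data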;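 note: peak over basal fluorescence ratio within a 140 s kinetic read after compound addition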
M5 PAM: positive allosteric modulators of human muscarinic M5 receptor; P08912; CHO-K1 hM5, Fluo-8 calcium, ACh EC20 PAM; 0% = ACh EC20, 100% = ACh EC100; activation, % at 3 µM; 0.3% of 360,000 active; AID 624038;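 active = activation above the run cutoff, the mean activation of all test compounds plus 3 SD, cut at about 18% in these data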
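System – CHO-K1 hM5 cells · Compound – 3 µM, single dose · Incubation – compound preincubation 140 s before EC20 acetylcholine addition · Technique – Fluo-8 calcium fluorescence · Measure – Max/basal fluorescence ratio as % of EC20–EC100 ACh window · Benchmarks – low control EC20 acetylcholine (0%), high control EC100 acetylcholine (100%) · Replication – singlicate, one well per test compound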
CHRM1 antagonist: antagonists of human M1 muscarinic receptor | CHO-K1 hM1, Fluo-8 calcium fluorescence, ACh EC80 antagonist | inhibition, % at 3 µM | P11229 | 1.3% of 360,000 active;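 active = percent inhibition above its own plate's cutoff, namely the mean of that plate's compound wells plus 3 SD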;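 note: peak over basal fluorescence ratio during 140 s after agonist addition; 0% = ACh EC80 plus DMSO and 100% = DMSO alone without agonist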
CHRM1 PAM: positive allosteric modulators of human M1 muscarinic receptor. activation, % at 3 µM. P11229. AID 588819. CHO-K1 hM1, Fluo-8 calcium fluorescence, ACh EC20; 0% = ACh EC20, 100% = maximal ACh. 0.088% of 360,000 active; in the data active = activation above about 19%, passing the limit was not always enough
CHRM5 agonist: CHRM5 agonism in calcium assay; AID 624037; 0.19% of 360,000 active; CHO-K1 hM5 cells, Fluo-8 calcium fluorescence; 0% DMSO wells, 100% maximal acetylcholine response; activation, % at 3 µM;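 active = activation above the run's mean over test compounds plus 3 SD, cut at about 23% in these data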;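 note: signal is peak over basal fluorescence ratio across the kinetic read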
An asterisk follows results filed as active; / = no result shown.

SMILES | M5 antag | CHRM1 agonist | M5 PAM | CHRM1 antagonist | CHRM1 PAM | CHRM5 agonist
CC1C(=O)N(Cc2cn(CCC3OCCO3)nn2)CCS(=O)(=O)N1Cc1ccc(-c2ccc(Cl)c(Cl)c2)cc1 (stereo not given) | 8.9 | 1.7 | -2.9 | 16.7 | -7.5 | 5.0
COc1ccccc1CCNCc1ccc(OC)c(OCc2ccccc2)c1 | 17.2 | 6.6 | -24.1 | 33.9* | -24.1 | 9.8
Cc1ccc(NC(=O)c2ncn(CCCNCCCc3ccccc3)n2)cc1C | 10.1 | 17.7* | -1.2 | -4.9 | 1.4 | 0.2
O=C(NCCN1CCCC1)c1ccc(Cn2c(=S)[nH]c3cc4c(cc3c2=O)OCO4)cc1 | 11.7 | -6.3 | -15.1 | 8.9 | -19.9 | 27.6*
CN(C)CC#CCOC(c1ccccc1)c1ccccc1 | 26.3 | 7.4 | -34.8 | 80.2* | -20.3 | -16.9
Cc1c(NC(=O)COC(=O)c2c3c(nc4ccccc24)CCCC3)c(=O)n(-c2ccccc2)n1C | 6.1 | -14.0 | -4.0 | -2.4 | -4.7 | -3.5
CCOc1ccc(CNC(=O)c2cccc(NC(=O)C3=C(C)OCCS3)c2)cc1 | 29.6* | -0.6 | -12.7 | 1.0 | 1.7 | 4.2
CC(C)(C#CC(O)(c1ccccc1)c1ccccc1)N1CCCCC1 | 41.8* | -8.7 | -29.6 | 92.9* | -28.8 | -19.2
CC(=O)Nc1cccc(-c2ccnc3c2CC(C(=O)NCCN(C)C)O3)c1 (stereo not given) | -0.8 | -7.1 | -2.2 | -20.5 | 13.2 | -0.9
O=C(CSc1nc2ccccc2s1)N1c2ccccc2Sc2ccc(C(F)(F)F)cc21 | 8.9 | -2.8 | -17.1 | 1.4 | -0.4 | -4.5
NCCCC(=O)N1c2ccccc2Sc2ccccc21 | 67.2* | -9.8 | -23.7 | 93.7* | -27.3 | -4.3
Cc1ccc(-c2c[n+](CC(=O)N3c4ccccc4Sc4ccccc43)c3n2CCC3)cc1 | 99.6* | -7.1 | -20.5 | 99.8* | -25.4 | -8.3
CC(C)CC(=O)Nc1ccc(S(=O)(=O)N2CCCC2)cc1 | 28.2* | -6.0 | -3.4 | -3.2 | 3.4 | -5.0
CCN1/C(=C\c2ccc3cc(C)ccc3[n+]2CC)Sc2cc(C)c(C)cc21 | 42.0* | 12.9 | -22.6 | 52.4* | -12.3 | 8.6
O=C(Oc1coc(CSc2ncccn2)cc1=O)c1ccc(Br)o1 | 10.6 | -4.5 | -3.5 | -9.6 | 8.9 | -2.3
Cc1cc(C)c(Cn2c(=O)[nH][nH]c2=O)cc1Cn1c(=O)[nH][nH]c1=O | -6.7 | -2.2 | 2.2 | -14.2 | 4.0 | -0.8
COc1ccc(C2=Nc3ccccc3N(C(=O)c3ccc(C(F)(F)F)cc3)C2C(=O)Nc2c(C)cccc2C)cc1 (stereo not given) | 6.8 | / | -13.2 | / | / | -2.1
Cc1cc2nnc(SC(C)C#N)n2c2ccccc12 (stereo not given) | -0.4 | -3.5 | 1.3 | -3.4 | 4.5 | -0.4
c1ccc(-c2cc(-c3nc4ccccc4[nH]3)c3ccccc3n2)cc1 | 28.6* | -5.8 | -18.2 | 27.6 | -15.6 | 0.0
CCN(CC(=O)Nc1ccc(S(=O)(=O)N2CCOCC2)cc1)Cc1ccccc1 | 3.3 | -7.1 | -0.2 | -7.3 | 1.4 | -1.0
Cc1ccc([N+](=O)[O-])cc1NC(=O)Nc1cccc(F)c1 | 30.4* | 3.5 | -16.8 | 34.0 | -20.6 | 9.8
COc1ccc(C(=O)OCC(=O)Nc2ccc(OC)c(S(=O)(=O)N3CCCCC3)c2)cc1[N+](=O)[O-] | -2.0 | -4.3 | 0.2 | -13.4 | 9.1 | -0.5
C(#Cc1ccccc1)C[N+]1(CC#Cc2ccccc2)CCCC1 | 21.7 | -9.5 | -17.1 | 39.3* | -22.6 | -6.7
COC(=O)c1cc(S(=O)(=O)N2CCN(c3ccccc3)CC2)c[nH]1 | 5.5 | 0.1 | -3.4 | -8.2 | 1.0 | 4.0
CC[n+]1ccccc1/C=C/c1ccc(N(C)C)cc1 | -2.2 | -6.1 | 0.5 | -5.6 | 7.2 | -4.2
SMILES | M5 antag | CHRM1 agonist | M5 PAM | CHRM1 antagonist | CHRM1 PAM | CHRM5 agonist
O=C(NC1CCCC1)c1noc2c1CCCCC2 | 1.6 | -3.6 | -8.1 | 37.5* | -19.4 | -5.9
Cc1ccccc1N(C(=O)c1snc(C(N)=O)c1N)C(C(=O)NCc1ccccc1)c1ccc(O)cc1 (stereo not given) | 20.4 | 2.4 | -10.2 | 10.2 | -1.4 | 0.4
COC(=O)CNC(=O)CN1C(=O)NC2(CCCc3ccccc32)C1=O (stereo not given) | 6.2 | -3.4 | -7.9 | -0.6 | 2.4 | -1.4
CC(=O)Nc1ccc(NC(=O)C(C)OC(=O)CNC(=O)c2cccs2)cc1 (stereo not given) | 97.0* | -2.7 | -31.7 | -3.6 | 4.9 | -7.5
CCc1ccc(-c2cc(C)no2)cc1S(=O)(=O)NCCCN1CCN(c2ccccc2)CC1 | 29.1* | 0.2 | -14.6 | 17.3 | -8.2 | 1.1
S=C(NCc1cccnc1)Nc1cc(Cl)cc(Cl)c1 | 30.4* | 1.3 | -22.4 | 9.9 | -2.9 | 1.7
Cc1ccc(S(=O)(=O)N2CCC(C(=O)N3Cc4ccccc4C3)CC2)cc1 | -9.8 | -2.0 | 18.8* | -23.6 | 3.6 | -5.0
COc1ccc(NC(=O)CN(Cc2ccccc2)Cc2ccccc2)cc1S(N)(=O)=O | 0.3 | -3.7 | -4.7 | 2.8 | 3.3 | 4.5
COCCN1C(=O)CSCC1(C)C(=O)NCc1ccccc1 (stereo not given) | -14.5 | / | 10.1 | / | / | 2.3
CCOc1ccc(NS(=O)(=O)c2ccc(C(=O)NCC(c3cccs3)N3CCOCC3)cc2)cc1 (stereo not given) | 5.2 | 28.7* | -5.5 | 18.4 | -2.7 | 49.9*
CCCCN(CC)CCNC(=O)c1nn(-c2ccc(OC)cc2)c(=O)c2c1c1ccccc1n2C | 3.2 | -10.2 | 1.8 | -6.0 | 3.0 | -4.1
COc1ccc(C(CNC(=O)CN2C(=O)NC(C)(c3ccc4ccccc4c3)C2=O)N2CCCC2)cc1 (stereo not given) | 0.5 | -8.8 | -0.8 | 13.3 | -6.2 | -10.9
O=C(CC[C@H]1O[C@@H](n2cnc3c(NC(=O)c4ccccc4)ncnc32)[C@H](O)[C@@H]1O)N[C@@H](CO)Cc1c[nH]c2ccccc12 | 2.4 | -3.9 | 10.1 | -30.4 | 6.3 | 1.6
COc1cc(NC(=O)C2(C)CCN2C(C)C)cc(OC)c1OC (stereo not given) | 5.6 | -2.5 | 9.9 | -9.2 | 8.0 | 2.7
CCN(CC#CCC1(O)c2ccccc2-c2ccccc21)CCO | 8.7 | -6.7 | -4.6 | -1.1 | -1.0 | -5.8
COc1ccccc1CCNC(=O)c1cc(-c2ccccn2)nc2ccccc12 | 3.1 | -4.1 | -10.1 | 32.0* | -10.9 | 0.9
CC(C)(C)N(Cc1ccccc1)C(=O)COC(=O)C1CCCCC1 | 16.1 | -6.0 | 4.6 | -8.5 | -0.4 | -1.8
FC(F)(F)c1cccc(CN2CCC(c3cc(-c4cccs4)n[nH]3)CC2)c1 | -0.4 | -9.0 | 0.3 | 11.2 | -15.2 | -4.1
Oc1ccc(N=Nc2ccc3c(c2)OCCO3)c2ncccc12 | 36.1* | 11.9 | -34.7 | 32.2* | -12.4 | 27.8*
CC1CC(C)(C)CC2(C1)NC(=O)N(CC(=O)N1CCN(S(=O)(=O)c3cccc(Cl)c3Cl)CC1)C2=O (stereo not given) | -0.2 | -6.4 | -10.1 | 45.0* | -19.8 | -9.3
